Results published in ChEMBL document CHEMBL1153733, “Imidazole derivatives as possible microbicides with dual protection” (Eur J Med Chem, 2010).
In brackets after ≈: the same amount, converted by molar mass.

What was measured:
Spermatozoa [1] = test: Sperimcidal activity against human spermatozoa assessed as sperm motility at 1 % drug solution%; type: functional
Method in brief: (§1)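 Drop of sperm–compound mixture placed on slide under cover glass, examined by phase contrast microscopy in five fields; percentage of motile spermatozoa scored visually within 30–40 s. N-9 as reference control; some compounds tested as D-(-)-tartrate salts.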

Trichomonas vaginalis = test: Antitrichomonal activity against Trichomonas vaginalis after 48 hrs by trypan blue exclusion assay; type: functional
Method in brief: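 Trophozoites in TYM medium; stock solutions serially diluted in TYM to concentrations up to 0.1 mg/mL, DMSO/TYM as vehicle control. Parasites added, incubated anaerobically at 37 °C, viability checked by trypan blue exclusion under microscope (200×) from 3 to 48 h. MIC = lowest concentration with all cells dead at 48 h. Metronidazole reference; run three times.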

Candida albicans = test: Antifungal activity against Candida albicans after 48 hrs by broth microdilution technique; type: functional
Method in brief: (§2)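 Broth microdilution MIC per NCCLS guidelines in RPMI 1640 buffered with MOPS; starting inoculum of test culture 1–5 × 10³ CFU/mL.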

Cryptococcus neoformans = test: Antifungal activity against Cryptococcus neoformans after 48 hrs by broth microdilution technique; type: functional; method in brief: as §2
Sporothrix schenckii = test: Antifungal activity against Sporothrix schenckii after 48 hrs by broth microdilution technique; type: functional; method in brief: as §2
[2] = tested on: Trichophyton mentagrophytes; test: Antifungal activity against Trichophyton mentagrophytes after 48 hrs by broth microdilution technique; type: functional; method in brief: as §2
Aspergillus fumigatus = test: Antifungal activity against Aspergillus fumigatus after 48 hrs by broth microdilution technique; type: functional; method in brief: as §2
Candida parapsilosis = test: Antifungal activity against Candida parapsilosis after 48 hrs by broth microdilution technique; type: functional; conditions: Lodderomyces parapsilosis; method in brief: as §2
HeLa = test: Cytotoxicity against human HeLa cells at 200 ug/ml after 24 hrs by MTT assay; type: cell-based
Method in brief: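 HeLa cells seeded at 5.0 × 10⁴ per well in DMEM with 10% FCS, 24 h at 37 °C in 5% CO₂; medium replaced with fresh medium containing test dilutions, 10% DMSO vehicle in control wells. After a further 24 h, MTT added; formazan dissolved in DMSO, OD read at 540 nm. Mean ± SE of 3 estimations.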

Spermatozoa [3] = test: Sperimcidal activity against human spermatozoa assessed as sperm immobilization at 1 % drug solution%; type: functional; method in brief: as §1

Compound | Activity (Spermatozoa [1]) [%] | MIC (Trichomonas vaginalis) [µM] | MIC (Candida albicans) [mg/L] | MIC (Cryptococcus neoformans) [mg/L] | MIC (Sporothrix schenckii) [mg/L] | MIC [2] [mg/L] | MIC (Aspergillus fumigatus) [mg/L] | MIC (Candida parapsilosis) [mg/L] | Activity (HeLa) | Activity (Spermatozoa [3]) [%]
Cc1ncc([N+](=O)[O-])n1CCOC(=O)CCN1CCN(c2ccc(F)cc2)CC1 | 88.24 | 1.54 (≈ 0.624 µg/mL) | > 50 | > 50 | > 50 | 50 (≈ 123 µM) | > 50 | > 50 | Non-toxic | 
Cc1ncc([N+](=O)[O-])n1CCOS(C)(=O)=O | 94.12 | 5.02 (≈ 1.25 µg/mL) | > 50 | > 50 | 50 (≈ 201 µM) | > 50 | > 50 | > 50 |  | 
Cc1ncc([N+](=O)[O-])n1CCn1cnc2ccccc21 | 0 | 4.61 (≈ 1.25 µg/mL) | > 50 | > 50 | 50 (≈ 184 µM) | > 50 | > 50 | > 50 | Non-toxic | 100
Cc1ncc([N+](=O)[O-])n1CCOC(=O)CCn1ccnc1[N+](=O)[O-] | 100 | 9.25 (≈ 3.13 µg/mL) | > 50 | > 50 | > 50 | 50 (≈ 148 µM) | > 50 | > 50 | Non-toxic | 
Cc1ncc([N+](=O)[O-])n1CCOC(=O)CCn1c([N+](=O)[O-])cnc1C | 88.24 | 20.6 (≈ 7.26 µg/mL) | > 50 | > 50 | > 50 | 50 (≈ 142 µM) | > 50 | > 50 | Non-toxic | 
Cc1ncc([N+](=O)[O-])n1CCSC(=S)N1CCN(c2ccc([N+](=O)[O-])cc2)CC1 | 41.18 | 2.87 (≈ 1.25 µg/mL) | > 50 | > 50 | > 50 | > 50 | > 50 | > 50 | Non-toxic | 
Cc1ncc([N+](=O)[O-])n1CCOC(=O)CCn1ccnc1 | 100 | 10.7 (≈ 3.13 µg/mL) | > 50 | > 50 | > 50 | 50 (≈ 170 µM) | > 50 | > 50 | Non-toxic | 
CS(=O)(=O)[O-].Cc1ncc([N+](=O)[O-])n1CC[n+]1ccccc1 | 85.09 | 9.53 | > 50 | > 50 | > 50 | > 50 | > 50 | > 50 | Non-toxic | 
Cc1ncc([N+](=O)[O-])n1CCn1ccnc1 | 92.36 | 14.1 (≈ 3.13 µg/mL) | 25 (≈ 113 µM) | > 50 | 50 (≈ 226 µM) | > 50 | > 50 | > 50 | Non-toxic | 
C=CC(=O)OCCn1c([N+](=O)[O-])cnc1C | 70.59 | 42.2 (≈ 9.51 µg/mL) | > 50 | 50 (≈ 222 µM) | 50 (≈ 222 µM) | 50 (≈ 222 µM) | > 50 | > 50 | Non-toxic | 
Cc1ncc([N+](=O)[O-])n1CCOC(=O)CCn1nnc2ccccc21 | 95.734 | 27.6 (≈ 9.51 µg/mL) | > 50 | > 50 | > 50 | 50 (≈ 145 µM) | > 50 | > 50 | Non-toxic | 
Cc1ncc([N+](=O)[O-])n1CCOC(=O)CCn1cncn1 | 100 | 21.3 (≈ 6.26 µg/mL) | > 50 | > 50 | > 50 | 50 (≈ 170 µM) | > 50 | > 50 | Non-toxic | 
Cc1ncc([N+](=O)[O-])n1CCSC(=S)N1CCN(c2ncccn2)CC1 | 94.12 | 25.4 (≈ 10 µg/mL) | > 50 | > 50 | > 50 | 50 (≈ 127 µM) | > 50 | > 50 | Non-toxic | 
Cc1ncc([N+](=O)[O-])n1CCCl | 58.82 | 6.6 (≈ 1.25 µg/mL) | > 50 | 50 (≈ 264 µM) | 50 (≈ 264 µM) | > 50 | > 50 | > 50 |  | 
CC(=O)OCCn1c([N+](=O)[O-])cnc1C | 82.35 | 23.5 (≈ 5 µg/mL) | > 50 | > 50 | > 50 | > 50 | > 50 | > 50 |  | 
Cc1ncc([N+](=O)[O-])n1CCOC(=O)CCl | 98.37 | 10.1 (≈ 2.5 µg/mL) | > 50 | > 50 | > 50 | 25 (≈ 101 µM) | > 50 | > 50 |  | 
Cc1ncc([N+](=O)[O-])n1CCOC(=O)CCN1CCN(c2ccc([N+](=O)[O-])cc2)CC1 | 82.35 | 1.45 (≈ 0.627 µg/mL) | > 50 | > 50 | > 50 | 50 (≈ 116 µM) | > 50 | > 50 | Non-toxic | 
Cc1ncc([N+](=O)[O-])n1CCSC(=S)N1CCOCC1 | 70.59 | 1.98 (≈ 0.626 µg/mL) | > 50 | > 50 | 50 (≈ 158 µM) | 50 (≈ 158 µM) | > 50 | > 50 | Non-toxic | 
Cc1ncc([N+](=O)[O-])n1CCSC(=S)N1CCCCC1 | 70.59 | 1 (≈ 0.314 µg/mL) | > 50 | > 50 | 25 (≈ 79.5 µM) | 50 (≈ 159 µM) | > 50 | > 50 | Non-toxic | 
Cc1ncc([N+](=O)[O-])n1CCOC(=O)CCN(C)CCC(Oc1ccc(C(F)(F)F)cc1)c1ccccc1 (stereo not given) | 0 | 11.7 (≈ 6.25 µg/mL) | > 50 | > 50 | > 50 | 50 (≈ 93.5 µM) | > 50 | > 50 | Non-toxic | 100
CCN(CC)C(=S)SCCn1c([N+](=O)[O-])cnc1C | 100 | 1.03 (≈ 0.311 µg/mL) | 50 (≈ 165 µM) | 50 (≈ 165 µM) | 25 (≈ 82.7 µM) | 25 (≈ 82.7 µM) | > 50 | > 50 | Non-toxic | 
Cc1ncc([N+](=O)[O-])n1CCSC(=S)N1CCN(C)CC1 | 0 | 7.6 (≈ 2.5 µg/mL) | > 50 | > 50 | 50 (≈ 152 µM) | 50 (≈ 152 µM) | > 50 | > 50 | Non-toxic | 100
Cc1ncc([N+](=O)[O-])n1CCSC(=S)N1CCCC1.O=C(O)C(O)C(O)C(=O)O | 0 | 8.33 | 50 | 50 | 25 | 50 | > 50 | > 50 | Non-toxic | 100
Cc1ncc([N+](=O)[O-])n1CCSC(=S)N(C)C.O=C(O)C(O)C(O)C(=O)O | 0 | 1.14 | > 50 | > 50 | > 50 | 50 | > 50 | > 50 | Non-toxic | 100
COc1ccccc1N1CCN(C(=S)SCCn2c([N+](=O)[O-])cnc2C)CC1.O=C(O)C(O)C(O)C(=O)O | 0 | 5.94 | > 50 | > 50 | 50 | 25 | > 50 | > 50 | Non-toxic | 100
Cc1ncc([N+](=O)[O-])n1CCSC(=S)N1CCN(c2ccccn2)CC1.O=C(O)C(O)C(O)C(=O)O | 0 | 6.38 | > 50 | > 50 | 50 | 50 | > 50 | > 50 | Non-toxic | 100
OC(Cn1cncn1)(Cn1cncn1)c1ccc(F)cc1F [FLUCONAZOLE] |  |  | 0.5 (≈ 1.63 µM) | 1 (≈ 3.27 µM) | 2 (≈ 6.53 µM) | 1 (≈ 3.27 µM) | 2 (≈ 6.53 µM) | 1 (≈ 3.27 µM) | Non-toxic | 
Cc1ncc([N+](=O)[O-])n1CCOC(=S)[S-].[Na+] [METRONIDAZOLE XANTHATE] | 90.24 | 112 | > 50 | > 50 | > 50 | > 50 | > 50 | > 50 | Non-toxic | 
Cc1ncc([N+](=O)[O-])n1CCO [METRONIDAZOLE] | 100 | 11.7 (≈ 2 µg/mL) |  |  |  |  |  |  | Non-toxic | 
CCCCCCCCCc1ccc(OCCOCCOCCOCCOCCOCCOCCOCCOCCO)cc1 [NONOXYNOL 9] | 0 | 60.8 (≈ 37.5 µg/mL) | > 50 |  |  |  |  | 50 (≈ 81.1 µM) |  | 
